Laboratory results published in ChEMBL document CHEMBL1143019, “Hybrid molecules of estrone: new compounds with potential antibacterial, antifungal, and antiproliferative activities” (2007).
Values after ≈ are worked out from the molar mass of the structure shown.

Legend:
Candida tropicalis [1] = assay: Antifungal activity against Candida tropicalis 156 after 48 hrs; type: functional
In short: (§1)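 Modified NCCLS M27-A broth microdilution with clinical isolates subcultured on Sabouraud dextrose agar. Suspensions diluted 1:50 in RPMI 1640 to give a final inoculum of 0.5–2.5×10³ CFU/mL for yeasts or 0.5–5×10⁴ CFU/mL for molds. The RPMI had L-glutamine, no bicarbonate, and 0.165 M MOPS to pH 7.0. Twofold dilutions from 250 to 0.49. Plates held at 35 °C, humid, without agitation. MIC is the lowest concentration giving ≥80% inhibition versus drug-free control, read at 24 and 48 h.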

HeLa = assay: Cytotoxicity against human HeLa cells after 72 hrs; type: functional; settings: for CC50: Homo sapiens, HeLa, 72 h
In short: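 About 10,000 cells per well in RPMI 1640 were preincubated 48 h without compound. The 10 test concentrations were then applied onto the monolayers and incubated 72 h at 37 °C in humidified 5% CO₂. Monolayers fixed with glutaraldehyde, stained with 0.05% methylene blue, and eluted with 0.33 N HCl; optical density measured at 630 nm.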

Pichia kudriavzevii [2] = assay: Antifungal activity against Candida krusei E28 after 24 hrs; type: functional; in short: as §1
Aspergillus fumigatus [3] = assay: Antifungal activity against Aspergillus fumigatus 231 after 48 hrs; type: functional; in short: as §1
Candida albicans [4] = assay: Antifungal activity against Candida albicans ATCC 44859 after 48 hrs; type: functional; settings: ATCC 44859, 48 h; in short: as §1
Aspergillus fumigatus [5] = assay: Antifungal activity against Aspergillus fumigatus 231 after 24 hrs; type: functional; in short: as §1
Lichtheimia corymbifera [6] = assay: Antifungal activity against Absidia corymbifera 272 after 48 hrs; type: functional; in short: as §1
L929 = assay: Antiproliferative activity against mouse L929 cells after 72 hrs; type: functional; settings: L929, 72 h
In short: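 About 10,000 adherent cells per well in RPMI 1640 with 10% heat-inactivated FBS and penicillin/streptomycin, without HEPES. Exposed to 10 concentrations for 72 h at 37 °C in humidified 5% CO₂. Monolayers fixed with glutaraldehyde, stained 15 min with 0.05% methylene blue, and eluted with 0.33 N HCl; OD read at 630 nm. GI50 derived from dose–response curves relative to control.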

Trichophyton benhamiae [7] = assay: Antifungal activity against Trichophyton mentagrophytes 445 after 120 hrs; type: functional, Arthroderma benhamiae
In short: (§2)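 Same modified M27-A microdilution with the mold inoculum of 0.5–5×10⁴ CFU/mL. Medium was RPMI 1640 with L-glutamine, no bicarbonate, and 0.165 M MOPS at pH 7.0. Twofold dilutions from 250 to 0.49. Incubated at 35 °C in a humid atmosphere.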

Pichia kudriavzevii [8] = assay: Antifungal activity against Candida krusei E28 after 48 hrs; type: functional; in short: as §1
Nakaseomyces glabratus [9] = assay: Antifungal activity against Candida glabrata 20/I after 24 hrs; type: functional; in short: as §1
Trichosporon beigelii [10] = assay: Antifungal activity against Trichosporon beigelii 1188 after 48 hrs; type: functional; in short: as §1
Candida albicans [11] = assay: Antifungal activity against Candida albicans ATCC 44859 after 24 hrs; type: functional; settings: ATCC 44859, 24 h; in short: as §1
Trichosporon beigelii [12] = assay: Antifungal activity against Trichosporon beigelii 1188 after 24 hrs; type: functional; in short: as §1
Candida tropicalis [13] = assay: Antifungal activity against Candida tropicalis 156 after 24 hrs; type: functional; in short: as §1
Lichtheimia corymbifera [14] = assay: Antifungal activity against Absidia corymbifera 272 after 24 hrs; type: functional; in short: as §1
K562 = assay: Antiproliferative activity against human K562 cells after 72 hrs; type: functional; settings: K562, 72 h
In short: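 About 10,000 suspension cells per well in RPMI 1640 with 10% heat-inactivated FBS and penicillin/streptomycin, without HEPES. Exposed to 10 concentrations for 72 h at 37 °C in humidified 5% CO₂. Wells diluted 1:50 in CASYTON and counted electronically, each result the mean of three successive counts. GI50 is where the concentration–response curve crosses 50% of control cell count.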

Nakaseomyces glabratus [15] = assay: Antifungal activity against Candida glabrata 20/I after 48 hrs; type: functional; in short: as §1
Trichophyton benhamiae [16] = assay: Antifungal activity against Trichophyton mentagrophytes 445 after 72 hrs; type: functional, Arthroderma benhamiae; in short: as §2
Mycobacterium kansasii [17] = assay: Antimicrobial activity against Mycobacterium kansasii My 235/80 after 14 days; type: functional; settings: 336 h
In short: (§3)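 Run in Šula semisynthetic liquid medium containing bovine serum. Compounds added as DMSO solutions at final concentrations of […]. Each strain was also inoculated onto Löwenstein–Jensen medium to control inoculum sterility and growth.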

Mycobacterium kansasii [18] = assay: Antimicrobial activity against Mycobacterium kansasii My 235/80 after 7 days; type: functional; settings: 168 h; in short: as §3
Mycobacterium avium [19] = assay: Antimicrobial activity against Mycobacterium avium My 330/88 after 14 days; type: functional; settings: 336 h
[20] = tested on: Mycobacterium tuberculosis; assay: Antimicrobial activity against Mycobacterium tuberculosis My 331/88 after 14 days; type: functional; settings: 336 h
Mycobacterium kansasii [21] = assay: Antimicrobial activity against Mycobacterium kansasii My 6509/96 after 7 days; type: functional; settings: 168 h; in short: as §3
Mycobacterium kansasii [22] = assay: Antimicrobial activity against Mycobacterium kansasii My 6509/96 after 14 days; type: functional; settings: 336 h; in short: as §3
[23] = tested on: Mycobacterium tuberculosis; assay: Antimicrobial activity against Mycobacterium tuberculosis My 331/88 after 21 days; type: functional; settings: 504 h
Mycobacterium kansasii [24] = assay: Antimicrobial activity against Mycobacterium kansasii My 235/80 after 21 days; type: functional; settings: 504 h; in short: as §3
Mycobacterium kansasii [25] = assay: Antimicrobial activity against Mycobacterium kansasii My 6509/96 after 21 days; type: functional; settings: 504 h; in short: as §3
Mycobacterium avium [26] = assay: Antimicrobial activity against Mycobacterium avium My 330/88 after 21 days; type: functional; settings: 504 h

Structure (SMILES) | MIC (Candida tropicalis [1]) [µM] | CC10 (HeLa) [µg/mL] | CC50 (HeLa) [µg/mL] | MIC (Pichia kudriavzevii [2]) [µM] | MIC (Aspergillus fumigatus [3]) [µM] | MIC (Candida albicans [4]) [µM] | MIC (Aspergillus fumigatus [5]) [µM] | MIC (Lichtheimia corymbifera [6]) [µM] | GI50 (L929) [µg/mL] | MIC (Trichophyton benhamiae [7]) [µM] | MIC (Pichia kudriavzevii [8]) [µM] | MIC (Nakaseomyces glabratus [9]) [µM] | MIC (Trichosporon beigelii [10]) [µM] | MIC (Candida albicans [11]) [µM] | MIC (Trichosporon beigelii [12]) [µM] | MIC (Candida tropicalis [13]) [µM] | MIC (Lichtheimia corymbifera [14]) [µM] | GI50 (K562) [µg/mL] | MIC (Nakaseomyces glabratus [15]) [µM] | MIC (Trichophyton benhamiae [16]) [µM] | also measured
C[C@]12CC[C@@H]3c4ccc(OCCCCCCCSc5nnnn5-c5ccc(Cl)cc5)cc4CC[C@H]3[C@@H]1CCC2=O | > 250 | 50 (≈ 86.3 µM) | > 50 | > 250 | > 250 | > 250 | 250 (≈ 145 µg/mL) | > 250 | > 50 | > 250 | > 250 | > 250 | > 250 | > 250 | > 250 | > 250 | > 250 | > 50 | > 250 | > 250 | 
Clc1ccc(-n2nnnc2SCc2ccccc2)cc1 | > 250 | 5 (≈ 16.5 µM) | 50 (≈ 165 µM) | > 250 | 62.5 (≈ 18.9 µg/mL) | > 250 | 62.5 (≈ 18.9 µg/mL) | > 250 | 16.7 (≈ 55.2 µM) | 62.5 (≈ 18.9 µg/mL) | > 250 | > 250 | > 250 | > 250 | > 250 | > 250 | > 250 | > 50 | > 250 | 31.3 (≈ 9.48 µg/mL) | MIC (Mycobacterium kansasii [17]): 32 µM (≈ 9.69 µg/mL); MIC (Mycobacterium kansasii [18]): 16 µM (≈ 4.84 µg/mL); MIC (Mycobacterium avium [19]): 62.5 µM (≈ 18.9 µg/mL); MIC [20]: 16 µM (≈ 4.84 µg/mL); MIC (Mycobacterium kansasii [21]): 16 µM (≈ 4.84 µg/mL); MIC (Mycobacterium kansasii [22]): 16 µM (≈ 4.84 µg/mL)
Cc1ccc(-n2nnnc2SCCCCCCCOc2ccc3c(c2)CC[C@@H]2[C@@H]3CC[C@]3(C)C(=O)CC[C@@H]23)cc1 | > 250 | 28.7 (≈ 51.4 µM) | > 50 | > 250 | > 250 | > 250 | 250 (≈ 140 µg/mL) | > 250 | > 50 | > 250 | > 250 | > 250 | > 250 | > 250 | > 250 | > 250 | > 250 | > 50 | > 250 | > 250 | MIC (Mycobacterium kansasii [17]): > 500 µM; MIC [23]: > 500 µM; MIC (Mycobacterium kansasii [24]): > 500 µM; MIC (Mycobacterium avium [19]): > 500 µM; MIC [20]: 500 µM (≈ 279 µg/mL)
OC(Cn1cncn1)(Cn1cncn1)c1ccc(F)cc1F [FLUCONAZOLE] | > 250 |  |  | 52.2 (≈ 16 µg/mL) | > 250 | 1.6 (≈ 0.49 µg/mL) | > 250 | > 250 |  | 52.2 (≈ 16 µg/mL) | 104 (≈ 32 µg/mL) | 13.1 (≈ 4.01 µg/mL) | 6.5 (≈ 1.99 µg/mL) | 0.8 (≈ 0.245 µg/mL) | 3.3 (≈ 1.01 µg/mL) | 1.6 (≈ 0.49 µg/mL) | > 250 |  | 52.2 (≈ 16 µg/mL) |  | 
Cc1ccc(-n2nnnc2S)cc1 |  | 33 (≈ 172 µM) | > 50 |  |  |  |  |  | > 50 |  |  |  |  |  |  |  |  | 42.8 (≈ 223 µM) |  |  | MIC (Mycobacterium kansasii [25]): > 500 µM; MIC (Mycobacterium avium [26]): > 500 µM; MIC (Mycobacterium kansasii [17]): > 500 µM; MIC (Mycobacterium kansasii [18]): 500 µM (≈ 96.1 µg/mL); MIC [23]: > 500 µM; MIC (Mycobacterium kansasii [24]): > 500 µM; MIC (Mycobacterium avium [19]): 500 µM (≈ 96.1 µg/mL); MIC [20]: 500 µM (≈ 96.1 µg/mL); MIC (Mycobacterium kansasii [21]): 500 µM (≈ 96.1 µg/mL); MIC (Mycobacterium kansasii [22]): 500 µM (≈ 96.1 µg/mL)
